ChEMBL document CHEMBL1124639, “Synthesis and in vitro pharmacology of arpromidine and related phenyl(pyridylalkyl)guanidines, a potential new class of positive inotropic drugs” (J Med Chem, 1989)

What was measured:
[1] = biological target: Histamine H2 receptor (Cavia porcellus) (UniProt P47747); assay: Agonistic activity relative to histamine on electrically stimulated papillary muscle of guinea pig; format: functional, tissue-based; conditions: Muscle tissue
How it was run: (§1)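 Isolated right-ventricular papillary muscle from guinea pig, electrically paced at 1 Hz with 1 ms pulses, in Krebs-Henseleit solution gassed with O2/CO2 95:5 at 32.5 °C. Compounds were tested as hydrohalide salts. Cumulative concentration-response curves of contractile force were run against histamine as the standard agonist. […] relative potency were taken from pD2, with histamine maximum = 1.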

[2] = biological target: Histamine H2 receptor (Cavia porcellus) (UniProt P47747); assay: Intrinsic activity (as a measure of agonism) on electrically stimulated papillary muscle of guinea pig; format: functional, tissue-based; conditions: Muscle tissue; how it was run: as §1
[3] = biological target: Histamine H2 receptor (Cavia porcellus) (UniProt P47747); assay: Histamine H2 receptor agonistic activity (as a measure of agonism) at the isolated right atrium of guinea pig, activity relative to histamine.; format: functional, tissue-based; conditions: Cardiac atrium
How it was run: (§2)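 Spontaneously beating isolated guinea pig right atrium with a positive chronotropic read-out. Cumulative concentration-response curves were run against histamine dihydrochloride as the standard. Incubation after each concentration was usually 25 min, adjusted until equilibrium. H2 selectivity was checked with cimetidine (10 µM and 1 µM) and metoprolol (1 µM). Potency relative to histamine = 1 was calculated from mean pD2 values.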

[4] = biological target: Histamine H2 receptor (Cavia porcellus) (UniProt P47747); assay: Histamine H2 receptor agonism relative to histamine on isolated guinea pig right atrium; format: functional, tissue-based; conditions: Cardiac atrium; how it was run: as §2
[5] = biological target: Histamine H2 receptor (Cavia porcellus) (UniProt P47747); assay: Potency relative to histamine calculated from mean pD2 value in guinea pig right atrium.; format: functional, tissue-based; conditions: Cardiac atrium; how it was run: as §2
Histamine H1 receptor = Histamine H1 receptor (Cavia porcellus, UniProt P31389); assay: Antagonist activity at histamine H1 receptor against histamine in isolated ileum of guinea pig.; format: functional, tissue-based; conditions: read-out: pA2 (converted)
How it was run: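 Isolated guinea pig ileum contracted by histamine, with histamine dihydrochloride as the standard agonist in cumulative dose-response curves. pA2 was derived. For compounds that depressed the histamine maximum at 10 µM, -log KB was taken at 3 µM antagonist from log(DR-1) = log[ant.] - log KB.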

Cavia porcellus [6] = organism: Cavia porcellus; assay: Chronotropic effect assessed from maximal increase in delta LV (dp/dtmax) in isolated perfused guinea pig heart; format: functional; conditions: in the assay text read “Inotropic effect” for “Chronotropic effect”
How it was run: (§3)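 Langendorff-perfused isolated guinea pig heart. Compounds were given as a bolus injected into the perfusion stream, with impromidine as reference. Net increases in LV dp/dtmax, heart rate and coronary flow were expressed against impromidine = 100% in a control group (n = 6 each). Relative potency was taken from molar ED50 ratios versus impromidine = 100%.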

Cavia porcellus [7] = organism: Cavia porcellus; assay: Increase in heart rate with maximal inotropic response in isolated perfused guinea pig heart; format: functional; parameters: unit not given beside the values; how it was run: as §3
Cavia porcellus [8] = organism: Cavia porcellus; assay: Relative potency with impromidine (100%) in isolated perfused guinea pig heart; format: functional; how it was run: as §3
Cavia porcellus [9] = organism: Cavia porcellus; assay: Increase in coronary flow with maximal inotropic response in isolated perfused guinea pig heart; format: functional; parameters: unit not given beside the values; how it was run: as §3

Sequence of Histamine H2 receptor (Cavia porcellus) (P47747 whole entry): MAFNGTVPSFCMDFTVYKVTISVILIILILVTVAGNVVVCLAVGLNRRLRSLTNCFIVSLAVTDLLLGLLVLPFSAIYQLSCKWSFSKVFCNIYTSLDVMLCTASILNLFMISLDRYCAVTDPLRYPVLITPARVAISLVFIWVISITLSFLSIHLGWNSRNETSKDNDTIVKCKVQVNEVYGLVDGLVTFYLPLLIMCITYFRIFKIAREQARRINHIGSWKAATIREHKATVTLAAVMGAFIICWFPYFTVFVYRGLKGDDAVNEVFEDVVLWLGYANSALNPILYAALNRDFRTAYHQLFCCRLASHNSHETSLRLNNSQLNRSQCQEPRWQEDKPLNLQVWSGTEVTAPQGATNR
Sequence of Histamine H1 receptor (P31389 whole entry): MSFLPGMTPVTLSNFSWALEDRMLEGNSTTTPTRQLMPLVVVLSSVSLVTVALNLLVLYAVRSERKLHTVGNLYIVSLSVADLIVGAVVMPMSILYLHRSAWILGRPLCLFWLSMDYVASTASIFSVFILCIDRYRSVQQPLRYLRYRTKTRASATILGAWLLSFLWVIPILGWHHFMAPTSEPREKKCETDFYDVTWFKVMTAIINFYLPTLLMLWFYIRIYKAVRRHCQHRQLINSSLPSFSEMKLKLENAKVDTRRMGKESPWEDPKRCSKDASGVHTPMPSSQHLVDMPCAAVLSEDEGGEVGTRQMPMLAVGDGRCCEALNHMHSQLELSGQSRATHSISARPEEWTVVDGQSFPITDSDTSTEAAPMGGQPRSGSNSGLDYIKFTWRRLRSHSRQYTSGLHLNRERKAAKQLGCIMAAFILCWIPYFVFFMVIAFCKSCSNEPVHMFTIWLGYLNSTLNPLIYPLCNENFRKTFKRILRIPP

| pD2 [1] | Intrinsic activity [2] | Intrinsic activity [3] | pD2 [4] | Relative potency [5] | Kb (Histamine H1 receptor) | Structure (SMILES) | Delta LV (Cavia porcellus [6]) | Delta heart rate (Cavia porcellus [7]) | Relative potency (Cavia porcellus [8]) | Delta coronary flow (Cavia porcellus [9]) |
| --- | --- | --- | --- | --- | --- | --- | --- | --- | --- | --- |
| 7.91 | 0.8 | 1 | 8.09 | 123 | – | N=C(NCCCc1c[nH]cn1)NCCC(c1ccc(F)cc1)c1cccnc1 (configuration not stated) | – | – | – | – |
| 7.39 | 0.8 | 1 | 7.84 | 69.2 | 77.6 nM | N=C(NCCCc1c[nH]cn1)NCCC(c1ccc(Cl)cc1)c1ccccn1 (configuration not stated) | 91 | 62 | 90 | 103 |
| 7.23 | 0.9 | 0.9 | 7.76 | 57.5 | 282 nM | N=C(NCCCc1c[nH]cn1)NCCC(c1ccc(C(F)(F)F)cc1)c1ccccn1 (configuration not stated) | – | – | – | – |
| – | – | 1 | 6.61 | 4.1 | – | N=C(NCCCc1c[nH]cn1)NCCCC(c1ccccc1)c1ccccn1 (configuration not stated) | – | – | – | – |
| – | – | 1 | 7.46 | 28.8 | 437 nM | N=C(NCCCc1c[nH]cn1)NCCC(c1ccccn1)c1ccccc1F (configuration not stated) | – | – | – | – |
| 6.97 | 0.4 | 1 | 7.48 | 30.2 | 120 nM | N=C(NCCCc1c[nH]cn1)NCCC(c1ccc(Br)cc1)c1ccccn1 (configuration not stated) | 93 | 101 | 61 | 155 |
| – | – | 0.8 | 6.17 | 1.5 | 141 nM | N=C(NCCCc1c[nH]cn1)NCCC(Cc1ccccc1)c1ccc(F)cc1 (configuration not stated) | – | – | – | – |
| 7.79 | 0.5 | 1 | 7.88 | 75.9 | 158 nM | N=C(NCCCc1c[nH]cn1)NCCC(c1cccc(F)c1)c1ccccn1 (configuration not stated) | – | – | – | – |
| 7.45 | 0.7 | 1 | 7.73 | 53.7 | 34.7 nM | N=C(NCCCc1c[nH]cn1)NCCC(c1ccccc1)c1ccc(F)cc1 (configuration not stated) | – | – | – | – |
| – | – | 0.9 | 6.87 | 7.4 | 46.8 nM | N=C(NCCCc1c[nH]cn1)NCCCC(c1ccc(F)cc1)c1ccccn1 (configuration not stated) | – | – | – | – |
| – | – | 0.8 | 5.4 | 0.25 | 1100 nM | CN(CCC(c1ccc(F)cc1)c1ccccn1)C(=N)NCCCc1c[nH]cn1 (configuration not stated) | – | – | – | – |
| 7.71 | 0.6 | 1 | 7.94 | 87.1 | – | N=C(NCCCc1c[nH]cn1)NCCC(c1cccc(Cl)c1)c1ccccn1 (configuration not stated) | 103 | 96 | 199 | 79 |
| 7.94 | 0.8 | 1 | 8.01 | 102 | – | N=C(NCCCc1c[nH]cn1)NCCC(c1ccc(F)cc1)c1ccccn1 (configuration not stated) [ARPROMIDINE] | 97 | 57 | 146 | 143 |

More lines, now with the values behind:

| Structure (SMILES) | pD2 [1] | Intrinsic activity [2] | Intrinsic activity [3] | pD2 [4] | Relative potency [5] | Kb (Histamine H1 receptor) | Delta LV (Cavia porcellus [6]) | Delta heart rate (Cavia porcellus [7]) | Relative potency (Cavia porcellus [8]) | Delta coronary flow (Cavia porcellus [9]) |
| --- | --- | --- | --- | --- | --- | --- | --- | --- | --- | --- |
| Cc1ccc(C(CC/N=C(\N)NCCCc2c[nH]cn2)c2ccccn2)cc1 (configuration not stated) | 7.15 | 1 | 1 | 7.71 | 51.3 | 148 nM | 96 | 77 | 138 | 59 |
| N=C(NCCCc1c[nH]cn1)NCCC(c1cccc(C(F)(F)F)c1)c1ccccn1 (configuration not stated) | 7.44 | 0.7 | 1 | 7.43 | 26.9 | 525 nM | – | – | – | – |
| N=C(NCCCc1c[nH]cn1)NCC(c1ccccc1)c1ccccn1 (configuration not stated) | – | – | 1 | 6.35 | 2.2 | 3310 nM | – | – | – | – |
| Cc1[nH]cnc1CSCCNC(=N)NCCCc1c[nH]cn1 [IMPROMIDINE] | – | – | – | – | – | – | 100 | 100 | 100 | 100 |
| N/C(=N\CCC(c1cccc([N+](=O)[O-])c1)c1ccccn1)NCCCc1c[nH]cn1 (configuration not stated) | – | – | 0.9 | 6.91 | 8.1 | 1700 nM | – | – | – | – |
| N=C(NC/C=C(\c1ccc(F)cc1)c1ccccn1)NCCCc1c[nH]cn1 | – | – | 1 | 7.47 | 29.5 | 347 nM | – | – | – | – |
| NC(=NCCC(c1ccc(F)cc1)c1ccccn1)NCCCc1cnc[nH]1 (configuration not stated) [ARPROMIDINE] | – | – | – | – | – | 22.4 nM | – | – | – | – |
| N/C(=N\CCC(c1cccc(N)c1)c1ccccn1)NCCCc1c[nH]cn1 (configuration not stated) | – | – | 0.9 | 7.38 | 24 | 851 nM | – | – | – | – |
| N=C(NCCCc1c[nH]cn1)NCCC(c1ccccc1)c1ccc(Cl)c(Cl)c1 (configuration not stated) | 6.03 | 0.6 | 1 | 7.46 | 28.8 | 195 nM | – | – | – | – |
| N=C(NCCCc1c[nH]cn1)NCCSC(c1ccccc1)c1ccccn1 (configuration not stated) | – | – | 1 | 6.6 | 4 | – | – | – | – | – |
| N=C(NCCCc1c[nH]cn1)NCCC(c1ccc(Cl)c(Cl)c1)c1ccccn1 (configuration not stated) | 7.54 | 0.8 | 1 | 8.19 | 155 | 79.4 nM | 121 | 62 | 221 | 128 |
| N=C(NCCCc1c[nH]cn1)NCCC(c1ccccn1)c1ccccn1 | – | – | 1 | 6.9 | 7.9 | 389 nM | – | – | – | – |
| COc1ccc(C(CC/N=C(\N)NCCCc2c[nH]cn2)c2ccccn2)cc1 (configuration not stated) | 7 | 0.5 | 1 | 7.44 | 27.5 | 269 nM | – | – | – | – |
| N=C(NCCCc1c[nH]cn1)NCCC(c1ccccn1)c1cccs1 (configuration not stated) | – | – | 1 | 7.16 | 14.5 | 45.7 nM | – | – | – | – |
| N=C(NCCCc1c[nH]cn1)NCCC(c1cc(Cl)cc(Cl)c1)c1ccccn1 (configuration not stated) | – | – | 1 | 7.37 | 23.4 | 43.7 nM | – | – | – | – |
| N/C(=N\CCC(O)(c1ccc(F)cc1)c1ccccn1)NCCCc1c[nH]cn1 (configuration not stated) | – | – | 0.9 | 7.42 | 26.3 | 115 nM | – | – | – | – |
| N=C(NCCCc1c[nH]cn1)NCCC(c1ccccn1)c1ccc(Cl)cc1Cl (configuration not stated) | – | – | 0.9 | 7.72 | 52.5 | 288 nM | – | – | – | – |
